{"data": "Measurements gathered from unrelated publications", "organism": "Pseudomonas aeruginosa", "effect on": "microbial growth", "note": "Compare with care: the assays were run in different laboratories."}
{"SMILES": "CCCNc1nc(Cl)c2c(c1O)C(=O)C1=C(O)[C@]3(O)C(=O)C(C(N)=O)=C(O)[C@@H](N(C)C)[C@@H]3C[C@@H]1C2.Cl.Cl.Cl", "test": "broth dilution", "system": "ATCC27853", "MIC": "32 µg/mL"}
{"SMILES": "CC1=NN(CNc2ccc(Cl)cc2)C(=O)C1=NNn1c(-c2ccccc2)nc2ccccc2c1=O", "test": "broth dilution", "setting": "24 h", "MIC": "51.5 µM"}
{"SMILES": "CC1(C)S[C@@H]2[C@H](NC(=O)C(C(=O)O)c3ccccc3)C(=O)N2[C@H]1C(=O)O (stereo partly shown)", "test": "broth dilution", "setting": "clinical isolate", "MIC": "> 200 µM"}
{"SMILES": "C[C@H]1[C@H](NC(=O)/C(=N\\OC(C)(C)C(=O)O)c2csc(N)n2)C(=O)N1S(=O)(=O)O", "test": "agar dilution", "system": "ATCC27", "MIC": "4 µg/mL"}
{"SMILES": "Cc1ccccc1NCc1ccc(Oc2ccccn2)cc1", "MIC": "> 50 µg/mL"}
{"SMILES": "O=C(CCc1cc(O)c(O)c(O)c1)NCCCCCCCC[P+](c1ccccc1)(c1ccccc1)c1ccccc1.[Br-]", "test": "broth dilution", "system": "ATCC27853", "setting": "18 h", "MIC": "> 32 µg/mL"}
{"SMILES": "Cn1c(SCc2ccc(Cl)cc2)nnc1-c1cncc(C#Cc2ccccc2)c1", "MIC": "≥ 20 µg/mL"}
{"SMILES": "Cc1ccc(C)n1-c1ccc(-c2nnc(-c3ccccc3Cl)[nH]2)cc1", "test": "broth dilution", "system": "ATCC10145", "setting": "18 h", "MIC": "250 µg/mL"}
{"SMILES": "C[C@@H](O)[C@H]1C(=O)N2C(C(=O)O)=C(S[C@@H]3CN[C@H](C(=O)N(C)C)C3)[C@H](C)[C@H]12", "test": "broth dilution", "setting": "24 h", "MIC": "0.25 µg/mL"}
{"SMILES": "CC1(C)SC2C(NC(=O)C(NC(=O)C3=C(O)C4(CC4)NC3=O)c3ccccc3)C(=O)N2C1C(=O)O (stereo not shown)", "MIC": "25 µg/mL"}
{"SMILES": "COc1c(C)c(OS(=O)(=O)c2ccc3ccccc3c2)c(C)c(O)c1C(=O)/C=C/c1ccccc1", "test": "broth dilution", "system": "ATCC27853", "MIC": "5000 µg/mL"}
{"SMILES": "CC(C)Oc1c(NC(=O)c2ccc(NC(=O)[C@H](CC(N)=O)NC(=O)c3ccc(NC(=O)c4ccc(C#N)c(F)c4)cc3)cc2)ccc(C(=O)Nc2ccc(C(=O)O)cc2)c1O", "system": "PA14", "MIC": "8 µg/mL"}
{"SMILES": "O=[N+]([O-])c1ccc(O)c2ncccc12", "test": "broth dilution", "system": "ATCC27853", "MIC": "16 µg/mL"}
{"SMILES": "O=[N+]([O-])c1ccc(-c2nc3cc(F)ccc3[nH]2)o1", "test": "broth dilution", "system": "ATCC27853", "MIC": "> 64 µg/mL"}
{"SMILES": "CCn1cc(C(=O)O)c(=O)c2cc(F)c(N3CCNCC3)cc21", "test": "broth dilution", "system": "ATCC10145", "setting": "18 h", "MIC": "> 5 µg/mL"}
{"SMILES": "CO[C@@H](C(N)=O)[C@H](NC(=O)c1ccc(NC(=O)c2ccc(C#N)cc2)cc1)C(=O)Nc1ccc(C(=O)Nc2ccc(C(=O)Nc3ccc(C(=O)O)cc3)c(O)c2OC(C)C)cc1", "system": "PA14", "MIC": "0.5 µg/mL"}
{"SMILES": "Brc1cccc(NCc2ccc(Oc3ccccn3)cc2)c1", "MIC": "> 50 µg/mL"}
{"SMILES": "CNC(C)C1CCC(N)C(OC2C(N)CC(N)C(OC3OCC(C)(O)C(NC)C3O)C2O)O1 (stereo not shown)", "test": "broth dilution", "system": "PAO1", "MIC": "4 µg/mL"}
{"SMILES": "CC(C)Oc1c(NC(=O)c2ccc(NC(=O)[C@H](CC(N)=O)NC(=O)c3cccc(NC(=O)c4ccc(C#N)cc4)c3)cc2)ccc(C(=O)Nc2ccc(C(=O)O)cc2)c1O", "system": "PA14", "MIC": "> 64 µg/mL"}
{"SMILES": "COc1c(C)c(OS(=O)(=O)c2ccc3ccccc3c2)c(C)c(OS(=O)(=O)c2ccc3ccccc3c2)c1C(=O)/C=C/c1ccccc1", "test": "broth dilution", "system": "ATCC27853", "MIC": "5000 µg/mL"}
{"SMILES": "CC(C)Oc1c(NC(=O)c2ccc(NC(=O)[C@H](CC(N)=O)NC(=O)c3ccc(NC(=O)c4ccccc4)cc3)cc2)ccc(C(=O)Nc2ccc(C(=O)O)cc2)c1O", "system": "PA14", "MIC": "> 64 µg/mL"}
{"SMILES": "CN(C)[C@@H]1C(O)=C(C(N)=O)C(=O)[C@@]2(O)C(O)=C3C(=O)c4c(cc5ccc(CN6CCCC6)cc5c4O)C[C@H]3C[C@@H]12", "test": "broth dilution", "system": "ATCC27853", "MIC": "32 µg/mL"}
{"SMILES": "CC1=NN(CNc2ccccc2[N+](=O)[O-])C(=O)C1=NNn1c(-c2ccccc2)nc2ccccc2c1=O", "test": "broth dilution", "setting": "24 h", "MIC": "50.4 µM"}
{"SMILES": "CC(C)Oc1c(NC(=O)c2ccc(NC(=O)[C@H](CC(N)=O)NC(=O)c3ccc(NC(=O)c4ccc(C(F)(F)F)cc4)cc3)cc2)ccc(C(=O)Nc2ccc(C(=O)O)cc2)c1O", "system": "PA14", "MIC": "> 64 µg/mL"}
{"SMILES": "CN(C)[C@@H]1C(O)=C(C(N)=O)C(=O)[C@@]2(O)C(O)=C3C(=O)c4c(cc5ccccc5c4O)C[C@H]3C[C@@H]12", "test": "broth dilution", "system": "ATCC27853", "MIC": "32 µg/mL"}
{"SMILES": "CC(C)Oc1c(NC(=O)c2ccc(NC(=O)[C@H](CC(N)=O)NC(=O)c3ccc(C#Cc4ccc(C#N)cc4)cc3)cc2)ccc(C(=O)Nc2ccc(C(=O)O)cc2)c1O", "system": "PA14", "MIC": "> 64 µg/mL"}
{"SMILES": "CN(C)CCCNc1nc(Cl)c2c(c1O)C(=O)C1=C(O)[C@]3(O)C(=O)C(C(N)=O)=C(O)[C@@H](N(C)C)[C@@H]3C[C@@H]1C2.Cl", "test": "broth dilution", "system": "ATCC27853", "MIC": "> 32 µg/mL"}
{"SMILES": "COc1ccc(-c2nc3ccccc3n2Cc2ccccc2)cc1OC", "test": "broth dilution", "system": "ATCC27853", "MIC": "256 µg/mL"}
{"SMILES": "CC1(C)SC2C(NC(=O)C(NC(=O)C3=C(O)C(Cc4ccsc4)NC3=O)c3ccccc3)C(=O)N2C1C(=O)O (stereo not shown)", "MIC": "25 µg/mL"}
{"SMILES": "CC(C)OCCNc1nc(Cl)c2c(c1O)C(=O)C1=C(O)[C@]3(O)C(=O)C(C(N)=O)=C(O)[C@@H](N(C)C)[C@@H]3C[C@@H]1C2.Cl.Cl.Cl", "test": "broth dilution", "system": "ATCC27853", "MIC": "> 32 µg/mL"}
{"SMILES": "O=C(O)c1cn(C2CC2)c2cc(N3CCNCC3)c(F)cc2c1=O", "test": "broth dilution", "system": "ATCC27853", "MIC": "16 µg/mL"}
{"SMILES": "CCCCCCC/C=C/C(=O)N1C(=O)/C(=C(\\O)c2ccncc2)C(=O)C1CC(C)C (stereo not shown)", "system": "PA01", "MIC": "> 200 µg/mL"}
{"SMILES": "CNc1nc(Cl)c2c(c1O)C(=O)C1=C(O)[C@]3(O)C(=O)C(C(N)=O)=C(O)[C@@H](N(C)C)[C@@H]3C[C@@H]1C2.Cl.Cl.Cl", "test": "broth dilution", "system": "ATCC27853", "MIC": "8 µg/mL"}
{"SMILES": "CCCCCCC/C=C/C(=O)N1C(=O)/C(=C(\\O)c2ccccc2)C(=O)C1CC(C)C (stereo not shown)", "system": "PA01", "MIC": "> 200 µg/mL"}
{"SMILES": "O=C(CCCCCCCC[P+](c1ccccc1)(c1ccccc1)c1ccccc1)Nc1ccc(O)c(O)c1.[Br-]", "test": "broth dilution", "system": "ATCC27853", "setting": "18 h", "MIC": "> 32 µg/mL"}
{"SMILES": "CC(C)Oc1c(NC(=O)c2ccc(NC(=O)[C@H](CC(N)=O)NC(=O)c3ccc(NC(=O)C(C)Sc4ccc(C#N)cc4)cc3)cc2)ccc(C(=O)Nc2ccc(C(=O)O)cc2)c1O (stereo partly shown)", "system": "PA14", "MIC": "> 64 µg/mL"}
{"SMILES": "CCCCCCC/C=C/C(=O)N1CC(=O)/C(=C(\\C)O)C1=O", "system": "PA01", "MIC": "200 µg/mL"}
